According to ChEMBL document CHEMBL3085772, “Synthesis, biological evaluation and molecular modeling study of 5-trifluoromethyl-Δ²-pyrazoline and isomeric 5/3-trifluoromethylpyrazole derivatives as anti-inflammatory agents” (2013):

Columns and labels:
Type in all cases: functional
Set-up in all cases: scale not given: the % may be the effect or the level left
[1] = tested on: Rattus norvegicus; assay: Antiinflammatory activity in Wistar albino rat assessed as reduction in carrageenan-induced paw edema at 50 mg/kg, po administered 30 mins prior to carrageenan challenge measured after 4 hrs by plethysmometer
Outline: (§1)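 Rats housed under standard light and temperature with free food and water; food withdrawn 12 h before and during testing; six rats per group, control given tween 80. Oral dosing 30 min before subplantar injection of 0.1 mL 1% w/v carrageenan in normal saline into left hind paw. Paw volume read by plethysmometer at baseline and 1, 2, 3, 4 h; %AI = (Vc−Vt)/Vc×100.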

[2] = tested on: Rattus norvegicus; assay: Antiinflammatory activity in Wistar albino rat assessed as reduction in carrageenan-induced paw edema at 50 mg/kg, po administered 30 mins prior to carrageenan challenge measured after 3 hrs by plethysmometer; outline: as §1
[3] = tested on: Rattus norvegicus; assay: Antiinflammatory activity in Wistar albino rat assessed as reduction in carrageenan-induced paw edema at 50 mg/kg, po administered 30 mins prior to carrageenan challenge measured after 1 hr by plethysmometer; outline: as §1
[4] = tested on: Rattus norvegicus; assay: Antiinflammatory activity in Wistar albino rat assessed as reduction in carrageenan-induced paw edema at 50 mg/kg, po administered 30 mins prior to carrageenan challenge measured after 2 hrs by plethysmometer; outline: as §1
[5] = tested on: Rattus norvegicus; assay: Antiinflammatory activity in Wistar albino rat assessed as reduction in carrageenan-induced paw edema at 10 mg/kg, po administered 30 mins prior to carrageenan challenge measured after 4 hrs by plethysmometer; outline: as §1
[6] = tested on: Rattus norvegicus; assay: Antiinflammatory activity in Wistar albino rat assessed as reduction in carrageenan-induced paw edema at 10 mg/kg, po administered 30 mins prior to carrageenan challenge measured after 1 hr by plethysmometer; outline: as §1
[7] = tested on: Rattus norvegicus; assay: Antiinflammatory activity in Wistar albino rat assessed as reduction in carrageenan-induced paw edema at 10 mg/kg, po administered 30 mins prior to carrageenan challenge measured after 3 hrs by plethysmometer; outline: as §1
[8] = tested on: Rattus norvegicus; assay: Antiinflammatory activity in Wistar albino rat assessed as reduction in carrageenan-induced paw edema at 10 mg/kg, po administered 30 mins prior to carrageenan challenge measured after 2 hrs by plethysmometer; outline: as §1

Row | SMILES | Activity [1] [%] | Activity [2] [%] | Activity [3] [%] | Activity [4] [%] | Activity [5] [%] | Activity [6] [%] | Activity [7] [%] | Activity [8] [%]
1 | Cc1cc(C)nc(-n2nc(-c3cccs3)cc2C(F)(F)F)n1 | 37 | 47 | 8.6 | 18 | – | – | – | –
2 | Cc1ccc(C2=NN(c3nc(C)cc(C)n3)[C@](O)(C(F)(F)F)C2)cc1 | 50 | 54 | 32 | 35 | – | – | – | –
3 | Cc1cc(C)nc(-n2nc(-c3ccc(Cl)cc3)cc2C(F)(F)F)n1 | 53 | 58 | 35 | 54 | – | – | – | –
4 | Cc1ccc(-c2cc(C(F)(F)F)nn2-c2nc(C)cc(C)n2)cc1 | 53 | 69 | 48 | 55 | – | – | – | –
5 | Cc1cc(C)nc(N2N=C(c3ccc(Cl)cc3)C[C@@]2(O)C(F)(F)F)n1 | 45 | 59 | 5.7 | 50 | – | – | – | –
6 | Cc1cc(C)nc(N2N=C(c3ccccc3)C[C@@]2(O)C(F)(F)F)n1 | 45 | 50 | 44 | 47 | – | – | – | –
7 | COc1ccc(-c2cc(C(F)(F)F)nn2-c2nc(C)cc(C)n2)cc1 | 61 | 72 | 56 | 59 | – | – | – | –
8 | COc1ccc2c(c1)c(CC(=O)O)c(C)n2C(=O)c1ccc(Cl)cc1 [INDOMETHACIN] | – | – | – | – | 74 | 69 | 78 | 75
9 | Cc1cc(C)nc(-n2nc(C(F)(F)F)cc2C(F)(F)F)n1 | 44 | 57 | 34 | 46 | – | – | – | –
10 | Cc1cc(C)nc(-n2nc(C(F)(F)F)cc2-c2ccc(F)cc2)n1 | 58 | 67 | 29 | 59 | – | – | – | –
11 | Cc1cc(C)nc(-n2nc(C(F)(F)F)cc2-c2ccccc2)n1 | 51 | 62 | 33 | 43 | – | – | – | –
12 | Cc1cc(C)nc(-n2nc(-c3ccccc3)cc2C(F)(F)F)n1 | 56 | 59 | 4.3 | 20 | – | – | – | –
13 | Cc1cc(C)nc(-n2nc(C(F)(F)F)cc2-c2ccc(Cl)cc2)n1 | 63 | 76 | 55 | 64 | – | – | – | –
14 | Cc1cc(C)nc(N2N=C(c3ccc(F)cc3)C[C@@]2(O)C(F)(F)F)n1 | 38 | 54 | 49 | 51 | – | – | – | –
15 | Cc1cc(C)nc(N2N=C(C(F)(F)F)C[C@@]2(O)C(F)(F)F)n1 | 23 | 49 | 42 | 44 | – | – | – | –
16 | Cc1cc(C)nc(-n2nc(-c3ccc(F)cc3)cc2C(F)(F)F)n1 | 49 | 55 | 26 | 38 | – | – | – | –
